# ChEMBL document CHEMBL4619807, “Exploration of Alternative Scaffolds for P2Y14 Receptor Antagonists Containing a Biaryl Core” (J Med Chem, 2020)
# Active and inactive are the calls of the source. No cut-off for these calls is given here.
# Key:
# Mus musculus = assay: Antiasthmatic activity in Aspergillus oryzae protease-mediated C57BL/6J mouse model of allergic asthma assessed as reduction in eosinophil infiltration in bronchoalveolar lavage fluid at 10 mg/kg, ip dosed 30 mins before OVA aerosol challenge and measured 2 days post-challenge by cell differential count assay; format: functional, organism-based
# [1] = Aqueous solubility at pH 7.4 by pION method; format: physicochemical; details: buffer
# Outline: (§1)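 Equilibrium aqueous solubility measured by the pION method at pH 4.0 and at pH 7.4, in μg/mL; mean ± SD.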
# [2] = Lipophilicity, change in Constant K of the compound by RP-HPLC analysis relative to PPTN; format: physicochemical
# Outline: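 Lipophilicity taken from reversed-phase HPLC retention time on a C18 column. Elution used a 20 min gradient of 10 to 100% acetonitrile in 10 mM triethylammonium acetate. Reported as Δk against the reference antagonist.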
# [3] = Aqueous solubility at pH 4 by pION method; format: physicochemical; details: buffer; outline: as §1
# [4] = Unbound fraction in mouse plasma; format: ADME, cell-free
# Outline: (§2)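 Plasma protein binding measured at 10 μM compound in human and mouse plasma, expressed as percent unbound (mean ± SD). Verapamil and warfarin were positive controls.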
# P2Y purinoceptor 14 [5] = biological target: T1, P2Y purinoceptor 14 (Homo sapiens, UniProt Q15391); assay: Inhibition of MRS4174 binding to human P2Y14R expressed in CHO cells pre-incubated for 30 mins before MRS4174 addition and further incubated for 30 mins at pH 7.4 by flow cytomtery based competitive fluorescence assay; format: cell-based
# T1 sequence (Q15391 whole entry): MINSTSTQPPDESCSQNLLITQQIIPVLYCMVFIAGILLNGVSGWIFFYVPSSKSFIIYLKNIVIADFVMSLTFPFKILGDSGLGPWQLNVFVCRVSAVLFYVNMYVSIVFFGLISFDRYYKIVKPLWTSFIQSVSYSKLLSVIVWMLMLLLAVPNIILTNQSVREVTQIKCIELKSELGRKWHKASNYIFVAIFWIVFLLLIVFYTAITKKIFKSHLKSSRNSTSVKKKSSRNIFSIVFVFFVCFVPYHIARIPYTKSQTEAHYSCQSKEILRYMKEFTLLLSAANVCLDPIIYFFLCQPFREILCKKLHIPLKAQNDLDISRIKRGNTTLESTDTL
# P2Y purinoceptor 14 [6] = biological target: T2, P2Y purinoceptor 14 (Mus musculus, UniProt Q9ESG6); assay: Inhibition of MRS4174 binding to mouse P2Y14R expressed in HEK293 cells pre-incubated for 30 mins before MRS4174 addition and further incubated for 30 mins by flow cytomtery based competitive fluorescence assay; format: cell-based
# T2 sequence (Q9ESG6 whole entry): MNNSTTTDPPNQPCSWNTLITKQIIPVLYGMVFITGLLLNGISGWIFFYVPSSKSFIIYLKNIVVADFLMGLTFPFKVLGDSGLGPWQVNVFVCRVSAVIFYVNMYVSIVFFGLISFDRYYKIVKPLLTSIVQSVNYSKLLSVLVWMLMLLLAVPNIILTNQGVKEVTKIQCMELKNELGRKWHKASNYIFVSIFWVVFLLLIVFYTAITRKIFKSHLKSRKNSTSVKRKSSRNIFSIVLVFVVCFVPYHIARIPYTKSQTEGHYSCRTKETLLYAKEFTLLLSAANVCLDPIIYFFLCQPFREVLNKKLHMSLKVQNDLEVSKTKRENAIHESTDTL
# Outline: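 Competitive whole-cell binding in HEK293 cells stably expressing N-terminally HA-tagged mouse P2Y14R, grown in a 24-well plate to 80–90% confluency. Antagonist given at 1 nM–100 μM in serum-containing EMEM for 30 min at 37 °C, then tracer added at 20 nM final for 30 min.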
# [7] = Unbound fraction in human plasma; format: ADME, cell-free; outline: as §2
# Cannabinoid receptor 2 [8] = biological target: T3, Cannabinoid receptor 2 (Homo sapiens, UniProt P34972); assay: Agonist activity at CB2 receptor (unknown origin)
# Outline: (§3)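 Tested through the Psychoactive Drug Screening Program as functional agonist and antagonist at CB1 and CB2 cannabinoid receptors, with an upper test concentration of 10 μM.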
# Cannabinoid receptor 1 [9] = biological target: T4, Cannabinoid receptor 1 (Homo sapiens, UniProt P21554); assay: Agonist activity at CB1 receptor (unknown origin); outline: as §3
# Cannabinoid receptor 2 [10] = biological target: T3, Cannabinoid receptor 2; assay: Antagonist activity at CB2 receptor (unknown origin); outline: as §3
# Cannabinoid receptor 1 [11] = biological target: T4, Cannabinoid receptor 1; assay: Antagonist activity at CB1 receptor (unknown origin); outline: as §3
# Homo sapiens = species on record: Homo sapiens; assay: Selectivity index, ratio of IC50 for inhibition of MRS4174 binding to human P2Y14R expressed in CHO cells to IC50 for inhibition of MRS4174 binding to mouse P2Y14R expressed in […] cells; format: cell-based
# Outline: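 Ratio of human to mouse IC50 from fluorescent-tracer binding. Human P2Y14R was in CHO cells in a 96-well format. Mouse P2Y14R was in HEK293 cells, with 30 min antagonist pre-incubation and then 20 nM tracer for 30 min at 37 °C. Both read by flow cytometry.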
# [12] = Binding affinity to 5HT6 receptor (unknown origin); design: species or system Homo sapiens
# [13] = Binding affinity to sigma 2 receptor (unknown origin); design: species or system Homo sapiens
# [14] = biological target: Delta-type opioid receptor (Homo sapiens, UniProt P41143); assay: Binding affinity to DOR (unknown origin)
# Delta-type opioid receptor, sequence (P41143 whole entry): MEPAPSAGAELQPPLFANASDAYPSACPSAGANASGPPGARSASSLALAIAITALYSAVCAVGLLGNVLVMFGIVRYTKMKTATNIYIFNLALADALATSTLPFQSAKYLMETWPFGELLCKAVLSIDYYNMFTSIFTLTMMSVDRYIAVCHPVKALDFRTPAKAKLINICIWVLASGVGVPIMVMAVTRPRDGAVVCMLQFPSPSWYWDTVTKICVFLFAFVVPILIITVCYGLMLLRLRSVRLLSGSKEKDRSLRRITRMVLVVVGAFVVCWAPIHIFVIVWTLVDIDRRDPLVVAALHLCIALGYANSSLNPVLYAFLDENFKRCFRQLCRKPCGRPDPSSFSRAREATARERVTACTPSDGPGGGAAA
# T4 sequence (P21554 whole entry): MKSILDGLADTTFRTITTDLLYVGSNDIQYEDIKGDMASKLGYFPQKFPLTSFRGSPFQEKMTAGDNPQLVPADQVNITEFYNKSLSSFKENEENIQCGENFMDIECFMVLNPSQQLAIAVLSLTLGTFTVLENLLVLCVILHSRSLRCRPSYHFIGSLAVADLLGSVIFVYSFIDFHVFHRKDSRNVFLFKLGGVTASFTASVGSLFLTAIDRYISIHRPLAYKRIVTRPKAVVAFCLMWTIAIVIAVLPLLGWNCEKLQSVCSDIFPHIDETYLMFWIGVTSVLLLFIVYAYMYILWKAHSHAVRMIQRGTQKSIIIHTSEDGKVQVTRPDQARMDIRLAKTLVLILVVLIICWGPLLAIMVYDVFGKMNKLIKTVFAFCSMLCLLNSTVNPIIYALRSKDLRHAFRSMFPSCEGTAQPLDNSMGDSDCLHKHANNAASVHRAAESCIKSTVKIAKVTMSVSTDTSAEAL
# T3 sequence (P34972 whole entry): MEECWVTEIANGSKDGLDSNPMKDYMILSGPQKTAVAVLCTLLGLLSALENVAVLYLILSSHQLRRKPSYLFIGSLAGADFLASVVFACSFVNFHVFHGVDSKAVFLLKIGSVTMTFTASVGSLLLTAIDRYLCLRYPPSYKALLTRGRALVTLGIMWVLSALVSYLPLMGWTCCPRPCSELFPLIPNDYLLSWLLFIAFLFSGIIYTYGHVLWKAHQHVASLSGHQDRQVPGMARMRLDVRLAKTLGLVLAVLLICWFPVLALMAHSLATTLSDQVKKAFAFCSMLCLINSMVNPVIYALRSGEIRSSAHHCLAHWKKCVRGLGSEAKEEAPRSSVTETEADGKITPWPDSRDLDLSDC
structure (smiles),measurement,setting,value
C#CCCCCN1CCC(c2ccc(-c3cc(C(=O)O)cc4cc(-c5ccc(C(F)(F)F)cc5)ccc34)cc2)CC1,Activity,Mus musculus,Active
C[N+]12CCC(c3ccc(-c4cc(C(=O)O)cc5cc(-c6ccc(C(F)(F)F)cc6)ccc45)cc3)(CC1)CC2,solubility,[1],1.72 µg/mL
same,fold change (FC),[2],0.24
same,solubility,[3],2.24 µg/mL
same,Fu,[4],0.94%
same,IC50,P2Y purinoceptor 14 [5],38.3 nM
same,IC50,P2Y purinoceptor 14 [6],56.3 nM
same,Fu,[7],1.13%
O=C(O)c1cc(-c2ccc(C3CCNCC3)cc2)c2ccc(-c3ccc(C(F)(F)F)cc3)cc2c1 [PPTN],solubility,[1],0.36 µg/mL
same,solubility,[3],1.1 µg/mL
same,EC50,Cannabinoid receptor 2 [8],> 10000 nM
same,Activity,Mus musculus,Active
same,EC50,Cannabinoid receptor 1 [9],> 10000 nM
same,EC50,Cannabinoid receptor 2 [10],> 10000 nM
same,EC50,Cannabinoid receptor 1 [11],> 10000 nM
O=C(O)c1[nH]c(-c2ccc(C3=CCNCC3)cc2)cc1-n1cc(-c2ccc(C(F)(F)F)cc2)nn1,IC50,P2Y purinoceptor 14 [5],> 100000 nM
NC(=O)c1ccc(-c2cc(C(=O)O)cc(-n3cc(-c4ccc(C(F)(F)F)cc4)nn3)c2)cc1,Ratio IC50,Homo sapiens,3.4
same,IC50,P2Y purinoceptor 14 [6],902 nM
same,Ki,[12],6890 nM
O=C(O)c1cc(-c2ccc(C34CCNCC3C4(F)F)cc2)cc(-n2cc(-c3ccc(C(F)(F)F)cc3)nn2)c1 (stereo unspecified),IC50,P2Y purinoceptor 14 [5],639 nM
O=C(O)c1cc(-c2ccc(C34CCNCC3C4)cc2)cc(-n2cc(-c3ccc(C(F)(F)F)cc3)nn2)c1 (stereo unspecified),Ratio IC50,Homo sapiens,3.3
same,IC50,P2Y purinoceptor 14 [5],359 nM
same,Ki,[13],300 nM
same,Ki,[14],2630 nM
same,IC50,P2Y purinoceptor 14 [6],1160 nM
O=C(O)c1cc(-c2ccc(C3CCNCC3)cc2)cc(-n2cc(-c3ccc(C(F)(F)F)cc3)nn2)c1,Activity,Mus musculus,inactive
